SMILES strings stand for the structures.

Data set [1] is described as follows: Cytotoxicity against human HG23 cells after 72 hrs by crystal violet staining-based assay. Type of data set: cell-based.
Data set [2] in a line: Inhibition of Norovirus 3CL protease using Edans-DFHLQ/GP-Dabcyl as substrate preincubated for 30 mins followed by substrate addition measured for 1 hr by FRET assay. Put shortly: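 Protease preincubated at 37 °C for 30 min with serially diluted compound (up to 100 μM) or DMSO in assay buffer: 20 mM HEPES pH 8, 200 mM NaCl, 0.4 mM EDTA, 60% glycerol, 6 mM DTT. Substrate was then added. Fluorescence (ex 360/em 460 nm) was read for 1 h, with no-protease background subtracted. IC50 came from variable-slope dose-response fits.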

The subject of the next data set is Norovirus. The data set is described as follows: Antiviral activity against Norovirus replicon infected in human HG23 cells assessed as inhibition of viral RNA replication after 48 hrs by qRT-PCR method. It counts as functional, organism-based. Put shortly: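 HG23 cells carrying the NV replicon, confluent or semi-confluent, were given medium with compound (up to 100 μM) or DMSO (<0.1%) for 48 h. Total RNA was then extracted and viral genome quantified by real-time qRT-PCR. EC50 was derived from curve fitting.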

For orientation: CC50 means the concentration giving 50% cytotoxicity. What is called IC50 is the midpoint of a concentration-inhibition curve. What is called EC50 is the concentration giving half of the maximal effect. On to `CC(C)C[C@@H](C(=O)N[C@@H](C[C@@H]1CCNC1=O)C(O)S(=O)(=O)O)N1CC(COc2cccc(Cl)c2)OC1=O` (mixture of isomers), for which the CC50 at 72 h in data set [1] was over 100 µM. Further, the IC50 in data set [2] was determined as 8.5 µM. The EC50 in the data set with Norovirus (Norovirus, HG23, 48 h) came to 7.6 µM.
The matching figures for `O=C1NCC[C@H]1C[C@H](NC(=O)[C@H](CC1CCCCC1)N1CC(Cc2cccc(Cl)c2)OC1=O)C(O)S(=O)(=O)O` (mixture of isomers): 46.1 µM, 15.1 µM and 8.1 µM.
The matching figures for `O=C[C@H](C[C@@H]1CCNC1=O)NC(=O)[C@H](CC1CCCCC1)N1CC(Cc2cccc(Cl)c2)OC1=O` (mixture of isomers): 55.2 µM, 13.5 µM and 6.7 µM.
In turn, `CC(C)C[C@@H](C(=O)N[C@H](C=O)C[C@@H]1CCNC1=O)N1CC(COCc2cccc(Cl)c2)OC1=O` (mixture of isomers) returned a half-maximal cytotoxic concentration (CC50) at 72 h in data set [1] of over 100 µM. In addition, in data set [2], the IC50 stood at 8.1 µM. In the data set with Norovirus (Norovirus, HG23, 48 h), the concentration for a half-maximal effect (EC50) stood at 14.8 µM.
Turning to `CC(C)C[C@@H](C(=O)N[C@H](C=O)C[C@@H]1CCNC1=O)N1CC(COc2cccc(Cl)c2)OC1=O` (mixture of isomers), in data set [1], the CC50 at 72 h is over 100 µM. Besides, inhibition in data set [2] was half-maximal at 3.8 µM (IC50). Also, in the data set on Norovirus (Norovirus, HG23, 48 h), the concentration for a half-maximal effect (EC50) is 8.2 µM.
In turn, `CC(C)C[C@@H](C(=O)N[C@@H](C[C@@H]1CCNC1=O)C(O)S(=O)(=O)O)N1CC(COCc2cccc(Cl)c2)OC1=O` (mixture of isomers) registered a CC50 at 72 h in data set [1] of over 100 µM. The compound further displayed a half-maximal inhibitory concentration (IC50) in data set [2] of 10.6 µM. For the same compound, in the data set on Norovirus (Norovirus, HG23, 48 h), the EC50 was found to be 17.3 µM.
In the case of `CC(C)C[C@@H](C(=O)N[C@H](C=O)C[C@@H]1CCNC1=O)N1CC(Cc2cccc(Cl)c2)OC1=O` (stereo in doubt; 8A), half-maximal inhibition in data set [2] (IC50) required 7.3 µM. The concentration for a half-maximal effect (EC50) in the data set with Norovirus (Norovirus, HG23, 48 h) turned out to be 11.5 µM.
`CC(C)C[C@@H](C(=O)N[C@H](C=O)C[C@@H]1CCNC1=O)N1CC(Cc2cccc(Cl)c2)OC1=O` (stereo in doubt; 8B) showed a 50% cytotoxic concentration (CC50) at 72 h in data set [1] of over 100 µM. Besides, the concentration for half-maximal inhibition (IC50) in data set [2] stood at 15.3 µM. In addition, the EC50 in the data set with Norovirus stood at 15.3 µM.
Take `CC(C)C[C@@H](C(=O)N[C@@H](C[C@@H]1CCNC1=O)C(O)S(=O)(=O)O)N1CC(Cc2cccc(Cl)c2)OC1=O` (stereo in doubt; 12A): 8.2 µM corresponded to half-maximal inhibition in data set [2] (IC50). Moreover, the concentration for a half-maximal effect (EC50) in the data set on Norovirus (Norovirus, HG23, 48 h) was 12.3 µM.
In the case of `CC(C)C[C@@H](C(=O)N[C@@H](C[C@@H]1CCNC1=O)C(O)S(=O)(=O)O)N1CC(Cc2cccc(Cl)c2)OC1=O` (stereo in doubt; 12B), in data set [1], the CC50 at 72 h is over 100 µM. In addition, the midpoint of inhibition in data set [2], the IC50, lay at 13.2 µM. Moreover, in the data set on Norovirus, the concentration giving a half-maximal response (EC50) was 17.5 µM.
